According to PubChem BioAssay AID1019 (Sanford-Burnham Center for Chemical Genomics, 2008):
Fewer than 10 of roughly 190,000 compounds were called active.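 Rule for the calls: active = over 50% inhibition of intestinal alkaline phosphatase at 20 µM in the single-dose screen; inactive = the rest.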 These entries were drawn from the full list.

Each compound was assayed on alkaline phosphatase, intestinal [Bos taurus] (assay: bovine intestinal alkaline phosphatase inhibitors, primary screen, selectivity assay for TNAP inhibitor project, biochemical, bovine IAP, CDP-star luminescence (AID 1019)). Details: purified bovine IAP, 30 min, at 20 µM, stronger effect = higher value.
Procedure, shortened: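 Incubation: 30 min reaction at room temperature / Material: purified bovine intestinal alkaline phosphatase (IAP) enzyme / Input: enzyme at 1/65,000,000 dilution / Dosing: 20 µM single dose / Signal: CDP-star luminescence signal / Reagent: CDP-star chemiluminescent phosphatase substrate, 30 µM final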

inhibition, inactive:
COc1ccc(CCNC(=O)CN(c2ccccc2)S(C)(=O)=O)cc1 -4%
CCCc1nc2c([nH]1)C(c1cccnc1)C(C#N)=C(N)O2 (stereo unspecified) 8.5%
CC(OC(=O)CCc1nc(=O)c2ccccc2n1C)C(=O)NCc1ccc2c(c1)OCO2 (stereo unspecified) -9.4%
O=c1[nH]c(=S)[nH]c2[nH]c(=S)[nH]c12 18.7%
CC(C)N(Cc1nc(-c2ccc3c(c2)OCO3)no1)CC1CCC(=O)N1 (stereo unspecified) 2.1%
O=C(NC1CC1)c1ccc(-c2ccccc2)cc1 -4.4%
O=C(O)CSCC(=O)Nc1ccc(C(F)(F)F)cc1 3.8%
COc1cc(OC)cc(C(=O)NCC(=O)OCc2csc(-c3ccccc3)n2)c1 1.4%
CNc1nccc(-c2ccc(Cl)cc2)c1C#N -1.9%
O=C(c1ccc(C(F)(F)F)cc1)C1CCCN(C(=O)c2csnn2)C1 (stereo unspecified) 9.5%
CN1C(=O)/C(=C/c2ccco2)SC1=Nc1cccc(C(=O)O)c1 -5.3%
COC(=O)CCC(=O)N1CCCC(CO)(Cc2ccccc2)C1 (stereo unspecified) 6.2%
CCN(CC)CCN(C(=O)c1cccc([N+](=O)[O-])c1)c1nc2ccc(OC)cc2s1 4.9%
O=C(Nc1ccc([N+](=O)[O-])cc1)C1(c2ccccc2)CCOCC1 9.9%
Cc1noc(C)c1COc1cccc(C(=O)Nc2cccnc2)c1 -7.5%
CC(C)CCNC(=O)c1cccnc1Sc1ccccc1 -6.1%
Brc1ccc(C2CC(c3ccccc3)=Nc3ccccc3N2)cc1 (stereo unspecified) 7.5%
Cc1ccc(C)c(Cn2nnc3c(=O)[nH]c(C(=O)Nc4ccc(F)cc4)nc32)c1 2.7%
COc1ccccc1CN(C)C(=O)C1(c2ccc(Cl)cc2)CC1 11.2%
COCCNC(=S)Nc1cc(S(=O)(=O)N2CCOCC2)ccc1N1CCCCC1 -0.2%
COc1ccc(S(=O)(=O)N2CCN(C(=O)c3cc(C)oc3C)CC2)cc1 4.3%
Cc1ccc(NC(=O)c2oc3ccccc3c2C)c([N+](=O)[O-])c1 21.2%
Clc1ccc(-c2cc(C3CCNCC3)[nH]n2)c(Cl)c1 1%
COc1cccc(NC(=O)C(Sc2nnnn2C)c2ccccc2)c1 (stereo unspecified) -2.3%
CCC1SC(CC)C(=O)N(CC(=O)NC2CCCCC2)C1=O (stereo unspecified) 11.7%
O=C(CCc1[nH]c2ccccc2c1Sc1ccccc1)N(CCO)CCO 14.8%
Cc1ccc(S(=O)(=O)N(Cc2ccc(Cl)cc2)c2ccccc2C(=O)NCc2cccnc2)cc1 15.3%
O=C(C/C(=N\NC(=O)c1ccccc1Br)C(F)(F)F)c1cccs1 5.9%
Cc1ccc(C(=O)N2CCN(S(=O)(=O)N3CCOCC3)CC2)cc1 9%
CCc1cccc(C)c1NC(=O)COC(=O)Cc1ccsc1 -0.9%
O=C(CSc1nncs1)NC1CCCc2ccccc21 (stereo unspecified) -2.1%
Cc1ccc2nc(C)cc(N/N=C/c3ccc(F)cc3)c2c1 0.2%
O=C(COC(=O)Cn1cnc2ccccc2c1=O)NCC12CC3CC(CC(C3)C1)C2 12.5%
O=C1CCC(CCC(=O)N2CCCC(C(=O)c3ccc(Cl)cc3)C2)=NN1 (stereo unspecified) -3%
CCC(C)CN1CCC(CO)(Cc2ccccc2Cl)CC1 (stereo unspecified) -18.6%
COc1ccc(N2C(=O)C(Cc3ccccc3)NC2=S)cc1 (stereo unspecified) -2.9%
COc1ccc(-n2cnnc2SCC(=O)Nc2cccc([N+](=O)[O-])c2)cc1 8.1%
Cc1nc2scc(-c3cccs3)c2c(=O)n1N -37.2%
CCN(CC(=O)Nc1ccc(Cl)c(S(=O)(=O)N(C)C)c1)Cc1nc2ccccc2c(=O)[nH]1 -108%
COc1cc(C(=O)Nc2cc(C(F)(F)F)ccc2-n2cncn2)cc(OC)c1OC -1.7%
NS(=O)(=O)c1ccc(CCNC(=O)c2ccc(Cl)cc2[N+](=O)[O-])cc1 -14.5%
Cc1nc2ccccn2c1C(=O)NN=C1CCN(C)CC1 -6.8%
CC(=O)NNC1=Nc2ccccc2N(C)C(C)C1 (stereo unspecified) 26.5%
Clc1ccc(N/N=C/c2cccs2)nn1 -1.4%
Cc1cccc(CSc2ccc(-c3cccs3)nn2)c1 14.5%
COC(=O)c1c(NC(=O)c2c(Cl)cnn2C)sc(C)c1C 0.9%
O=C(NCc1cccs1)c1cc(-c2ccccn2)nc2ccc(Br)cc12 -9.8%
CC1CCN(C(=O)c2ccc(S(=O)(=O)Cc3cc(F)ccc3F)c([N+](=O)[O-])c2)CC1 18.6%
COc1ccc(CCN=C2SCC(=O)N2Cc2ccccc2)cc1OC 3.1%
COc1ccc(C(=O)NNC(=O)c2cc(C)[nH]n2)cc1 -38.6%
CCN(CC)CCN(C(=O)c1ccc(N2C(=O)CCC2=O)cc1)c1nc2cc3c(cc2s1)OCO3 -11.6%
CC(=O)Nc1ccc(C(=O)OCC(=O)Nc2ccc([N+](=O)[O-])cc2C(F)(F)F)cc1 34.7%
Cn1cc(CN2CCCCC2c2ccccn2)c(-c2ccc3c(c2)OCCO3)n1 (stereo unspecified) 6.3%
COc1ccc(C(=O)Nc2ccc(N3CCC(C)CC3)cc2)cc1Br -10.7%
O=C(CSc1ccccc1)Nc1cc(Cl)ccc1Oc1ccccc1 6.2%
N/C(Cc1ccc([N+](=O)[O-])cc1)=N\OC(=O)C1CCCCC1 -0.5%
CCCCS(=O)c1snnc1C (stereo unspecified) -11.4%
C[C@@H]1NC(=O)c2cc([N+](=O)[O-])cc(F)c2NCCC[C@@H](C(N)=O)NC(=O)[C@H](CC(N)=O)NC1=O 38.7%
CCN(CC)C(=O)Oc1ccc(OC(=O)N(CC)CC)cc1 -10.3%
CC(=O)NCC(=O)N(Cc1ccco1)C1(C(=O)NC2CCCC2)CCCCC1 3.8%
CCOC(=O)c1c(CN(C)C)n(-c2ccccc2)c2cc(Br)c(O)cc12 -6.7%
